# A selection: hits, their analogues and other compounds. The true share with any hit is near 1.6%.
# NCF1 inh: blocks human p47phox regulatory protein of NADPH oxidases; 220,000 compounds, 0.53% hits; p47phox/p22phox peptide binding, fluorescence polarization, 2 h; inhibition, % at 24.7 µM; P14598;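 active means inhibition above about 30%, limit read from the data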;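 further: 0% = p47phox with labelled peptide and 100% = labelled peptide alone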
# PHOSPHO1 block: inhibitors of human PHOSPHO1 phosphatase; Q8TCT1; recombinant PHOSPHO1, absorbance phosphatase assay; inhibition, % at 13.3 µM; 290,000 compounds, 1.1% hits; AID 1565; in the data active means inhibition above about 60%
# PKD1 inh: blocks activity of human protein kinase D1. PKD1 kinase fluorescence polarization assay. inhibition, % (test concentration not listed). 200,000 compounds, 0.056% hits. AID 797; in the data active means inhibition above about 50%
# ABCG2 block: inhibitors of human ABCG2 transporter, ABCB1 counter-screen; Q9UNQ0; IgMXP3 cells, JC-1 efflux, flow cytometry; inhibition, % at 6.6 µM; 190,000 compounds, 0.1% hits; AID 1325;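 active means inhibition above 80%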;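 further: 0% = DMSO and 100% = nicardipine control wells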
# Target sequence (Q9UNQ0 whole entry, looked up): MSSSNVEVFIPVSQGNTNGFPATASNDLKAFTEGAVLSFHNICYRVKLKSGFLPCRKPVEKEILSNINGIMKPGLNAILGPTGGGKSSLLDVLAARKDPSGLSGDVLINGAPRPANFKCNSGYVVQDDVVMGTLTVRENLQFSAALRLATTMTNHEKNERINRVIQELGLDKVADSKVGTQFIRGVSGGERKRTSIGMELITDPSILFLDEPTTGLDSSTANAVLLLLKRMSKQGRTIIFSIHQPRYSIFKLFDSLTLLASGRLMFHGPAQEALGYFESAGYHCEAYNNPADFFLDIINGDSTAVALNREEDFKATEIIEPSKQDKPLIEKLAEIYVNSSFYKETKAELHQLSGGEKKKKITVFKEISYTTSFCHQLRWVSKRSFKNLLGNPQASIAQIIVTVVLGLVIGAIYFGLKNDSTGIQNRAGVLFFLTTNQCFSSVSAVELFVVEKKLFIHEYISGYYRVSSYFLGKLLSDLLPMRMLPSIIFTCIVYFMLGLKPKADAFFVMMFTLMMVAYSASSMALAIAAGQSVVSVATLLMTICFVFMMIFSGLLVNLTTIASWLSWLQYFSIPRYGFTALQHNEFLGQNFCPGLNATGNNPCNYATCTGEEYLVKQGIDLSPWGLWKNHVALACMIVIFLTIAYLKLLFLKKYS
#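 Test system: IgMXP3 (ABCG2) plus far-red-tagged CCRF-Adr (ABCB1) cells. Reagent: JC-1 dye as substrate. Timing: 10 min exposure at 25 °C with rotation, no wash. Measured by: flow cytometric JC-1 green MFI at 530 nm. Read-out: percent efflux inhibition, scaled nicardipine 100% to DMSO 0%. Control set: nicardipine and DMSO wells.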
# ABCB1 inh: blocks JC-1 efflux by human ABCB1 transporter; inhibition, % at 6.6 µM; P08183; CCRF-Adr cells, flow cytometry; 190,000 compounds, 0.067% hits; AID 1326; in the data active means inhibition above about 40%;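 further: 0% = vehicle and 100% = reference inhibitor; higher value means more JC-1 retained so stronger ABCB1 efflux block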
# HSV augment: increases HSV replication in cells; maximum fold increase; HSV replication augmentation in cells, fold increase; 220,000 compounds, 0.005% hits; AID 1956; in the data active means maximum fold increase above about 1.5; tested in PC3 cells
# ABCB1 single pt: confirmation of human ABCB1 transporter inhibitors, ABCG2 counter-screen; CCRF-Adr cells, JC-1 efflux, flow cytometry; shares compounds with ABCG2 block; inhibition, % at 6.6 µM; AID 1451; 270 compounds, 7% hits;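 active means inhibition of pump activity above 50%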;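 further: 0% = DMSO and 100% = nicardipine full pump inhibition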
# ABCG2 confirm: inhibits human ABCG2 efflux, confirmed at single point | AID 1453 | 270 compounds, 6% hits | shares compounds with ABCG2 block | IgMXP3 cells, JC-1 efflux, flow cytometry | inhibition, % at 6.6 µM;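 active means inhibition above 50%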;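 further: 0% = DMSO wells and 100% = nicardipine pump inhibitor wells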
# IgMXP3 fluor: IgMXP3 autofluorescence flag for ABCG2 confirmation. shares compounds with ABCG2 block. fluorescence at 6.6 µM. IgMXP3 cells, compound autofluorescence 488/530 nm, flow; hits give high values. 270 compounds, 30% hits;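 active means fluorescence in ABCG2-expressing cells above the plate's control-well mean plus 3 SD, cut at about 15 in these data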;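 further: median cell fluorescence with compound minus that of DMSO-treated control cells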
# CCRF autofluor: counter-screen for ABCB1 inhibitors: compound fluorescence in CCRF-Adr cells. shares compounds with ABCG2 block. compound autofluorescence 488/530 nm, flow cytometry; hits give high values. fluorescence at 6.6 µM. 270 compounds, 30% hits;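 active means fluorescence beyond the plate control mean plus 3 SD, with a fluorescence-to-maximum score over 2, cut at about 25 in these data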
# An asterisk follows results filed as active; i = inactive; u = inconclusive; x = no result given; + = active, no number.
SMILES,NCF1 inh,PHOSPHO1 block,PKD1 inh,ABCG2 block,ABCB1 inh,HSV augment,ABCB1 single pt,ABCG2 confirm,IgMXP3 fluor,CCRF autofluor
Cc1ccc(N(C(=O)Cn2nnc(-c3ccccc3F)n2)C(C(=O)NC2CCCC2)c2ccncc2)cc1 (stereo not drawn),x,17,x,x,x,x,x,x,x,x
Cc1ccc2nc(/C(C#N)=C\c3ccc([N+](=O)[O-])o3)[nH]c2c1,-24,38,-12,0,61*,x,11,24,42*,47*
CCC(=O)Nc1cccc(C(=O)OCc2cccc([N+](=O)[O-])c2)c1,-7,-18,0,93*,4,i,6,28,0.66,-1.8
Cc1cc([N+](=O)[O-])ccc1NC(=O)Nc1ccccc1F,-4,21,5,106*,2,i,1,40,-0.99,4
CNc1c(-n2cc(C(=O)OC)c(C(=O)OC)c2C(=O)OC)c(=O)n(C)c(=O)n1C,x,39,x,x,x,x,x,x,x,x
CN(C(=O)CSc1nnc(-c2ccc(F)cc2)c2ccccc12)C1CCS(=O)(=O)C1 (stereo not drawn),-8,-2,-7,10,0,i,x,x,x,x
CCCN(CCC)CCOc1cc(C)ccc1C(C)C,1,14,-8,+,137*,i,1,-1,13,37*
CCN(CC)c1ccc(-c2nn3c(-c4ccccc4OC)nnc3s2)cc1,-55,34,2,5,2,i,x,x,x,x
Clc1ccccc1C1=Nn2c(nnc2-c2ccncc2)SC1,-10,26,9,49,2,x,x,x,x,x
COCCCNC(=S)NNC(=O)c1ccc2c(c1)OCO2,-9,-137,0,2,1,i,x,x,x,x
Cc1cc(C)c(C#N)c(SCc2c(F)cccc2[N+](=O)[O-])n1,-14,0,-4,92*,5,i,3,52*,-2,-4.5
COc1ccc(C2C3=C(CCCC3=O)Nc3ccc4ncccc4c32)cc1OC (stereo not drawn),4,-5,5,0,63*,i,5,16,0.96,10
CCOC(=O)C1CCCCN1Cc1ccccc1C(F)(F)F (stereo not drawn),4,-2,4,0,0,i,x,x,x,x
COc1cc(CC(=O)OCC(=O)Nc2cc([N+](=O)[O-])ccc2Cl)cc(OC)c1OC,-118,3,-2,81*,3,i,3,41,21*,-1.6
COc1cccc(/C=C/C(=C2\C(=O)N(c3ccccc3)N=C2C)c2ccc(Br)cc2)c1OC,x,x,-6,x,x,x,x,x,x,x
COC(=O)c1ccccc1NC1=C/C(=N\S(=O)(=O)c2ccc(C(=O)O)cc2)c2ccccc2C1=O,x,-39,x,x,x,x,x,x,x,x
N=c1oc2c3c4c(cc2cc1C(=O)Nc1ccccc1)CCCN4CCC3,-44,17,-45,+,131*,u,-14,-78,625*,666*
CC1=C(C(=O)OC(C)C)C(c2ccc(Cl)cc2)n2c(s/c(=C\c3ccc(OCC(=O)O)cc3)c2=O)=N1 (stereo not drawn),x,20,x,x,x,x,x,x,x,x
O=C(O)c1ccccc1C(=O)NNc1cccc(Cl)n1,-2,-8,1,18,1,i,x,x,x,x
Cc1cc(NC(=O)c2cc([N+](=O)[O-])cc([N+](=O)[O-])c2)n(-c2ccccc2)n1,-5,-9,-4,84*,0,i,2,32,2.2,-2.2
CCC1=C/C(=C/c2sc3ccccc3[n+]2CC)CC(C)(C)C1,-22,-3,-4,-2,0,i,x,x,x,x
